This note sets out measurements from ChEMBL document CHEMBL1158546, “Discovery of novel and potent leukotriene B4 receptor antagonists. Part 1” (J Med Chem, 2010).

Data set [1] in a line: Lipophilicity, log D of compound at pH 7.4. As to conditions: buffer.
Data set [2] is described as follows: Solubility of compound in small intestinal contents in the fed state at pH 5. Type of data set: ADME. The method, boiled down:
(§1)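 Solubility measured in simulated intestinal fluid at pH 5.0 (fed) or pH 6.5 (fasted), reported in μg/mL.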

A short description of data set [3]: Solubility of compound in small intestinal contents in the fasted state at pH 6.5. Type of data set: ADME. The method, boiled down:
as §1

Data set [4] concerns the target T1, Voltage-gated inwardly rectifying potassium channel KCNH2 (Homo sapiens, UniProt Q12809). Nature of the data set: Inhibition of human ERG expressed in CHO cells assessed as reduction of current amplitude.
The target of data set [5] is T1, Voltage-gated inwardly rectifying potassium channel KCNH2. Nature of the data set: Inhibition of human ERG expressed in CHO cells at 3 uM assessed as reduction of current amplitude.
The next data set addresses T2, Cytochrome P450 1A2 (Homo sapiens, UniProt P05177).
T2 sequence (P05177 whole entry): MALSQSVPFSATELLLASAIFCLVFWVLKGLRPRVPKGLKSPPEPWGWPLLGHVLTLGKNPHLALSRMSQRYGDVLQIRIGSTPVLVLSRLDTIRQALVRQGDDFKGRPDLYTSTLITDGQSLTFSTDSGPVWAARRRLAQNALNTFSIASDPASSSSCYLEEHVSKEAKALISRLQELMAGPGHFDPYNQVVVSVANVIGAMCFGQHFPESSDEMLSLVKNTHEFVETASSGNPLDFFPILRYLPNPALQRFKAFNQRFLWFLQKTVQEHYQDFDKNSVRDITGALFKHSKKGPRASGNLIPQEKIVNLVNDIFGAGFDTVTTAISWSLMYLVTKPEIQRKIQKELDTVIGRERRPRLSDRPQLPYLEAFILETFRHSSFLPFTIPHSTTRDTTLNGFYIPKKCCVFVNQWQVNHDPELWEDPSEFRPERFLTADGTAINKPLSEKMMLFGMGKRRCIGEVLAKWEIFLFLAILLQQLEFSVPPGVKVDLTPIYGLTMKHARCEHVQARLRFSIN
Nature of the data set: Inhibition of CYP1A2 by fluorescence method. It is filed as ADME. The method, boiled down:
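Cytochrome P450 high-throughput panel (1A2, 2D6, 2C9, 2C19, 3A4) using fluorogenic substrates; IC50 reported.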

The target in a further data set is Cytochrome P450 2C9 (Homo sapiens, UniProt P11712). Nature of the data set: Inhibition of CYP2C9 by LC/MS method. It is filed as ADME.
Sequence of Cytochrome P450 2C9 (P11712 whole entry): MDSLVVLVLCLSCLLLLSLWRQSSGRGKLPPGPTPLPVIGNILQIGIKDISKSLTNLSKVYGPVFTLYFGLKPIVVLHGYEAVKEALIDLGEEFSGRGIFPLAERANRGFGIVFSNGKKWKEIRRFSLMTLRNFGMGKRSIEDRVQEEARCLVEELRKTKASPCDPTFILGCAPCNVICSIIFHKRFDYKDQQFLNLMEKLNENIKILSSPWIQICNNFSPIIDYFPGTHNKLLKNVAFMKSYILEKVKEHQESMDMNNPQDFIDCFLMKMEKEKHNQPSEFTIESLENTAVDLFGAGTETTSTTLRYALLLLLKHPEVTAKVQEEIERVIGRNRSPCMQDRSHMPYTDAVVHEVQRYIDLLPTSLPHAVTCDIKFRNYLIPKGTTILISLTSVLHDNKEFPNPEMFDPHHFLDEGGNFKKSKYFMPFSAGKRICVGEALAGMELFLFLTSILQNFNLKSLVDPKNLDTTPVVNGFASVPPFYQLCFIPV
Data set [6] in a line: Cmax in Sprague-Dawley rat at 10 mg/kg, po. It is filed as ADME, organism-based. On the set-up: dose 10 mg/kg, route oral. Particulars: in vivo. The method, boiled down:
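Rat single-dose PK, n = 3, with oral dosing at 10 mg/kg and intravenous dosing at 2.5 or 5 mg/kg.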

Another data set deals with Cavia porcellus. Kind of data set: Antiinflammatory activity against LTB4-evoked eosinophilic pulmonary inflammation in Hartley guinea pig at 10 mg/kg, po after 1 hr treated before LTB4 challenge. It is filed as functional, organism-based. Also on record: dose 10 mg/kg. The method, boiled down:
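Male Hartley guinea pigs (250-350 g) were dosed orally with 10 mg/kg in 2% Klucel LF/0.1% Tween-80. One hour later they were exposed to 10 μg/mL LTB4 aerosol for 20 min. BAL (3 × 5 mL HBSS) was done 2 h after challenge under pentobarbital. Cells were counted, and differentials of at least 300 cells were taken on Wright-stained cytospins. Analysis by two-way ANOVA/Bonferroni; 4-20 animals per group.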

Data set [7] deals with Rattus norvegicus. Kind of data set: Toxicity in rat assessed as aspartate aminotransferase level at 40 mg/kg, po qd treated for 14 days. On the set-up: dose 40 mg/kg, route oral. Type of data set: organism-based. Particulars: in vivo, 336 h. The method, boiled down: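 Male Han-Wistar rats (200-230 g), n = 4 per group, were given 40 or 400 (mg/kg)/day orally for 14 days in 2% Klucel LF/0.1% Tween-80 versus vehicle. Body weight was recorded at pretreatment and on days 1, 8 and 14, and food intake weekly. Clinical chemistry was sampled on day 5 and at necropsy. Organs were formalin-fixed and H&E stained. Data are given as mean ± SD and analysed by Bartlett's test.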

The test system of data set [8] is Hepatocyte. Kind of data set: Metabolic stability in human hepatocytes assessed as compound metabolized after 3 hrs. It is filed as ADME, cell-based. The method, boiled down:
(§2)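 Cryopreserved hepatocytes at 1.5 million cells/mL (pooled human male/female N = 10, male CD1 mouse, SD rat, beagle dog, cyno monkey) were incubated in Leibovitz medium with 1% FBS and 10 μM substrate. Incubation ran 3 h at 37 C with shaking and was stopped with methanol. Cell-free controls used hepatocyte incubation medium. Parent and metabolites were quantified by UV peak area at 232-242 nm, assuming equal extinction coefficients.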

The nature of data set [9]: Metabolic stability in CD1 mouse hepatocytes assessed as compound metabolized after 3 hrs. It is filed as ADME, cell-based, Hepatocyte. The method, boiled down:
as §2

For data set [10], the system named is Hepatocyte. Nature of the data set: Metabolic stability in Sprague-Dawley rat hepatocytes assessed as compound metabolized after 3 hrs. It is filed as ADME, cell-based. The method, boiled down:
as §2

Data set [11] is described as follows: Metabolic stability in Beagle dog hepatocytes assessed as compound metabolized after 3 hrs. Type of data set: ADME, cell-based, Canis lupus familiaris, Hepatocyte. The method, boiled down: as §2
Data set [12] in a line: Metabolic stability in cynomolgus monkey hepatocytes assessed as compound metabolized after 3 hrs. Type of data set: ADME, cell-based, Macaca fascicularis, Hepatocyte. The method, boiled down:
as §2

Data set [13] is described as follows: Metabolic stability of compound assessed as remaining level in cell free assay. It is filed as ADME. The method, boiled down: as §2
The subject of data set [14] is Rattus norvegicus. Kind of data set: Metabolic stability of compound in rat plasma assessed as acylglucuronide isomers formed at 400 mg/kg, po. As to conditions: in vivo.
Data set [15] in a line: AUC (0 to 24hrs) in rat at 40 mg/kg, po qd treated for 14 days. Type of data set: ADME, organism-based. On the set-up: time < 24 hr, dose 40 mg/kg, route oral. Particulars: plasma. The method, boiled down: (§3)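 Male Han-Wistar rats (200-230 g) dosed orally once daily for 14 days in 2% Klucel LF/0.1% Tween-80 in water, n = 4 per group. Blood was taken from the retro-orbital sinus under isoflurane/O2 anesthesia, and plasma was separated by cold centrifugation and stored at -70 C until analysis. Exposure values refer to day 14.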

The nature of data set [16]: AUC(0 to 24hrs) in rat at 400 mg/kg, po qd treated for 14 days. It is filed as ADME, organism-based. On the set-up: time < 24 hr, dose 400 mg/kg, route oral. As to conditions: plasma. The method, boiled down:
as §3

Data set [17] can be described thus: Cmax in rat at 40 mg/kg, po qd treated for 14 days. It is filed as ADME, organism-based. Also on record: dose 40 mg/kg, route oral. As to conditions: in vivo. The method, boiled down: as §3
Data set [18] in a line: Cmax in rat at 400 mg/kg, po qd treated for 14 days. It is filed as ADME, organism-based. Also on record: dose 400 mg/kg, route oral. As to conditions: in vivo. The method, boiled down:
as §3

SMILES strings stand for the structures. Converted amounts (≈) assume the structure as drawn. The source made the active and inactive calls. The rule behind the calls is not given here.

T1 sequence (Q12809 whole entry): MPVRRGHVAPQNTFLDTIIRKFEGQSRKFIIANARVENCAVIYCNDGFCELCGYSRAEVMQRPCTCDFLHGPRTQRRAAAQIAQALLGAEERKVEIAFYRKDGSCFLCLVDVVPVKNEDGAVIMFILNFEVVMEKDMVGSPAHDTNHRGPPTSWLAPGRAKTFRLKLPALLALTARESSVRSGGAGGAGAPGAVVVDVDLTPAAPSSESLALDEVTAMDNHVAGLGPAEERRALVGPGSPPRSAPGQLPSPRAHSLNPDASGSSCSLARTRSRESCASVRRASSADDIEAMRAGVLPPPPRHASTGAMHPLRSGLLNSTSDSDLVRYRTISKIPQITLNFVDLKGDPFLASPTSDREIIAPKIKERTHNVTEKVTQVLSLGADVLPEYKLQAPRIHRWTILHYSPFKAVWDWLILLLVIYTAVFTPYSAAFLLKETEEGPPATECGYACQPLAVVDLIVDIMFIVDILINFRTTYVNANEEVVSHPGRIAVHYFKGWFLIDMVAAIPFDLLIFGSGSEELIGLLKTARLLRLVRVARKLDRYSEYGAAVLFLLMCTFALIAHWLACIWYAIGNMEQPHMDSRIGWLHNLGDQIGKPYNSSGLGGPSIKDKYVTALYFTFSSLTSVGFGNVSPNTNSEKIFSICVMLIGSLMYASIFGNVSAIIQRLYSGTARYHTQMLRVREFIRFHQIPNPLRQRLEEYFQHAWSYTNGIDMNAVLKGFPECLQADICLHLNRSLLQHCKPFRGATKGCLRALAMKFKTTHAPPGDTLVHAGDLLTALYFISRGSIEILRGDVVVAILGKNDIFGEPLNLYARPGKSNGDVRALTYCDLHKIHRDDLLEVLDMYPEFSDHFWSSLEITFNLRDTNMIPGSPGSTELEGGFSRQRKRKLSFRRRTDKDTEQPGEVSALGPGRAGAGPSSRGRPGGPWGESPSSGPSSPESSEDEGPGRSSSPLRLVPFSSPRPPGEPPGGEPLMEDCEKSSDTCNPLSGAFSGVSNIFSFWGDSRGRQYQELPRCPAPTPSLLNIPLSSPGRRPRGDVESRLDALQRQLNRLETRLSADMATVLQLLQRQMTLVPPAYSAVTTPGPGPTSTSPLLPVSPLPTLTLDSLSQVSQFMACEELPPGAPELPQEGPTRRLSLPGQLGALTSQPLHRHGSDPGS

What is called logD is lipophilicity at a set pH, counting ionised and neutral species. Broadly, the solubility is the concentration that dissolves in the medium under given conditions. By IC50 is commonly meant the midpoint of a concentration-inhibition curve. The Cmax is the peak of the concentration-time curve. In the case of `O=C(O)CCCOc1cccc(CCCCCCOc2cc(-c3ccsc3)cc(-c3ccc4c(c3)OCO4)c2)c1CCC(=O)O`, the logD in data set [1] came to 2.34. Moreover, the solubility in data set [2] was 0.0329 mg/mL (≈ 52.2 µM); in [3], 0.0346 mg/mL (≈ 54.9 µM). Also, the IC50 in data set [4] is above 3 µM; on Cytochrome P450 1A2, above 7.5 µM; against Cytochrome P450 2C9, 22.5 µM. The INH result in data set [5] is listed as “Not Active”. The molecule further showed a Cmax in data set [6] of 6.21 µM. Moreover, in the data set with Cavia porcellus, the result was Active. The Activity entry in the data set on Rattus norvegicus [7] was “Non-toxic”; with Hepatocyte [8], 17.3%; in data set [9] it was 16.9%; in the data set with Hepatocyte [10], 20.4%; in data set [11] it was 27.8%; in [12], 7.7%. The Activity in [13] is on record as 100%. The Stability in the data set on Rattus norvegicus [14] is listed as 6%.

For orientation: AUC means the area under the concentration-time curve, a measure of exposure. Regarding `O=C(O)CCCOc1cccc(CCCCCCOc2cc(-c3cccc(F)c3)cc(-c3ccc4c(c3)OCO4)c2)c1CCC(=O)O`, the IC50 on Cytochrome P450 1A2 was above 7.5 µM. The values for the Cmax in data set [6], in data set [17] and in [18] were 2.25 µM, 11.3 µg/mL and 124 µg/mL, respectively. Besides, the result with Cavia porcellus was Active. Further, the Activity entry in the data set with Rattus norvegicus [7] is “Non-toxic”. Besides, the figures for the AUC at 24 h in data set [15] and in data set [16] were 80.6 µg·h/mL and 1870 µg·h/mL, respectively.
